Data as given in ChEMBL document CHEMBL1121901, “Synthesis and structure-activity relationship of spiro[isochromanpiperidine] analogues for inhibition of histamine release” (1981).
Activity calls are given as the source filed them. The rule behind the calls is not given here.

Experiments:
Rattus norvegicus [1] = species: Rattus norvegicus; assay: Inhibitory activity against 48/80 induced release of Histamine from isolated rat peritoneal mast cells at a dose of 10e-3 mol; type: functional
Outline: (§1)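 Rat peritoneal cells (~10% mast cells) collected by lavage with Tris-HCl-buffered (10 mmol, pH 7.4) salt solution. The reaction was stopped on ice. Histamine was measured by o-phthalaldehyde fluorometry in duplicate, expressed as % of total minus spontaneous release, with % inhibition taken versus 48/80 alone.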

Rattus norvegicus [2] = species: Rattus norvegicus; assay: Inhibitory activity against 48/80 induced release of Histamine from isolated rat peritoneal mast cells at a dose of 2*10e-4 mol; type: functional; outline: as §1
Rattus norvegicus [3] = species: Rattus norvegicus; assay: Inhibitory activity against 48/80 induced release of Histamine from isolated rat peritoneal mast cells at a dose of 5*10e-4 mol; type: functional; outline: as §1
Rattus norvegicus [4] = species: Rattus norvegicus; assay: Inhibitory activity on the compound (in 0.5% CMC solution) 48/80 induced release of Histamine rat mast cell degranulation at a dose of 0.25micorg/mL, incubated for 15 min at 37 degree C; type: functional
Outline: (§2)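 Harvested rat peritoneal mast cells were preincubated 15 min at 37 °C with test compound suspended in 0.5% CMC (final 10^-3 mol/L). Degranulation was scored by inverted phase-contrast microscopy, counting >100 mast cells. % inhibition = 100[1 − (X − Z)/(Y − Z)], where Z corrects for degranulation in control medium.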

Rattus norvegicus [5] = species: Rattus norvegicus; assay: Inhibitory activity against 48/80 induced release of Histamine from isolated rat peritoneal mast cells at a dose of 5*10e-4 mol; Inactive; type: functional, cell-based
Rattus norvegicus [6] = species: Rattus norvegicus; assay: Inhibitory activity on compound (in 0.5% CMC solution) 48/80 induced rat mast cell degranulation at a dose of 0.25micorg/mL, incubated for 15 min at 37 degree C; type: functional; outline: as §2
Rattus norvegicus [7] = species: Rattus norvegicus; assay: (§3) Inhibitory activity on the compound 48/80 induced release of Histamine from isolated rat peritoneal mast cells at a dose of 5*10e-4 mol; type: functional; outline: as §1
Rattus norvegicus [8] = species: Rattus norvegicus; assay: Inhibitory activity of histamine release at 2*10e-3 mol; type: functional
Rattus norvegicus [9] = species: Rattus norvegicus; assay: as §3; type: functional; outline: as §1; remark: listed apart in the source
Rattus norvegicus [10] = species: Rattus norvegicus; assay: Inhibitory activity on the compound 48/80 induced release of Histamine from isolated rat peritoneal mast cells at a dose of 2*10e-4 mol; type: functional; outline: as §1
Rattus norvegicus [11] = species: Rattus norvegicus; assay: Inhibitory activity on the compound 48/80 induced release of Histamine from isolated rat peritoneal mast cells at a dose of 10e-3 mol; type: functional; outline: as §1
Rattus norvegicus [12] = species: Rattus norvegicus; assay: Inhibitory activity (10e-3 mol/L) against 48/80 induced rat mast cell degranulation at a dose of 0.25ug/mL, incubated for 15 min at 37 degree C; type: functional; outline: as §2
Rattus norvegicus [13] = species: Rattus norvegicus; assay: Inhibitory activity against 48/80 induced release of Histamine from isolated rat peritoneal mast cells at a dose of 10e-3 mol; Inactive; type: functional, cell-based; outline: as §1

| Structure (SMILES) | Inhibition (Rattus norvegicus [1]) | Inhibition (Rattus norvegicus [3]) | inhibition (Rattus norvegicus [5]) | also measured |
| --- | --- | --- | --- | --- |
| Cl.O=C1OC2(CCN(Cc3ccccc3)CC2)Cc2ccccc21 | 76% | 40% | – | Inhibition (Rattus norvegicus [2]): 20%; Inhibition (Rattus norvegicus [4]): 94.5% |
| O=C([O-])c1cc(=O)c2c(OCC(O)COc3cccc4oc(C(=O)[O-])cc(=O)c34)cccc2o1.[Na+].[Na+] [CROMOLYN SODIUM] | 80% | 58% | – | Inhibition (Rattus norvegicus [2]): 31% |
| O=C1OC2(CCNCC2)Cc2ccccc21 | – | – | inactive | – |
| O=C1OC2(CCC(Cc3ccccc3)CC2)Cc2ccccc21 (centres undefined) | – | – | – | Inhibition (Rattus norvegicus [6]): 52% |
| CN1CCC2(CC1)COCc1ccccc12 | – | – | inactive | – |
| CCOC(=O)C1c2ccccc2C(=O)OC12CCN(Cc1ccccc1)CC2.Cl (centres undefined) | 84% | 12% | – | – |
| O=C1OC2(CCN(C3CCCCC3)CC2)Cc2ccccc21 | – | – | inactive | – |
| CCCCCCCCCCN1CCC2(CC1)Cc1ccccc1C(=O)O2 | – | – | – | inhibition (Rattus norvegicus [7]): inactive |
| CCCN1CCC2(CC1)Cc1ccccc1C(=O)O2 | – | – | inactive | – |
| C[N+]1(Cc2ccccc2)CCC2(CC1)Cc1ccccc1C(=O)O2.[I-] (centres undefined) | – | – | – | Inhibition (Rattus norvegicus [8]): 28% |
| CCCCCCCN1CCC2(CC1)Cc1ccccc1C(=O)O2.Cl | – | – | – | Inhibition (Rattus norvegicus [9]): 100%; Inhibition (Rattus norvegicus [10]): 64%; Inhibition (Rattus norvegicus [11]): 100% |
| OCC1(c2ccccc2)CCN(CCc2ccccc2)CC1 | 49% | – | – | – |
| CN(CCC1(C)COCc2ccccc21)Cc1ccccc1 (centres undefined) | – | – | – | Inhibition (Rattus norvegicus [4]): -8% |
| CCCCCCCCN1CCC2(CC1)Cc1ccccc1C(=O)O2 | – | – | – | inhibition (Rattus norvegicus [7]): inactive |
| Cl.O=C1OC2(CCN(c3ccccc3)CC2)Cc2ccccc21 | – | – | – | Inhibition (Rattus norvegicus [12]): 29.1% |
| Cl.O=C1OC2(CCN(CCc3ccccc3)CC2)Cc2ccccc21 | 86% | 6% | – | – |

| Structure (SMILES) | Inhibition (Rattus norvegicus [1]) | Inhibition (Rattus norvegicus [3]) | inhibition (Rattus norvegicus [5]) | also measured |
| --- | --- | --- | --- | --- |
| C=CCN1CCC2(CC1)OC(=O)c1ccccc1C2C(=O)OCC (centres undefined) | – | – | inactive | – |
| CN1CCC2(CC1)COC(=O)c1ccccc12 | – | – | inactive | – |
| CCCCCN1CCC2(CC1)Cc1ccccc1C(=O)O2.Cl | 79% | 35% | – | Inhibition (Rattus norvegicus [2]): 23% |
| Cl.c1ccc(CCN2CCC3(CC2)COCc2ccccc23)cc1 | 100% | 96% | – | Inhibition (Rattus norvegicus [2]): 28% |
| Cl.O=C1OC2(CCN(CC3CCCCC3)CC2)Cc2ccccc21 | 83% | 47% | – | – |
| CCCCN1CCC2(CC1)Cc1ccccc1C(=O)O2.Cl | 85% | 43% | – | Inhibition (Rattus norvegicus [2]): 18% |
| CCOC(=O)C1c2ccccc2C(=O)OC12CCN(C)CC2 (centres undefined) | – | – | inactive | – |
| Cl.O=C1OC2(CCN(CCCc3ccccc3)CC2)Cc2ccccc21 | 85% | 18% | – | Inhibition (Rattus norvegicus [2]): 5% |
| CCCCCCN1CCC2(CC1)Cc1ccccc1C(=O)O2.Cl | – | 67% | – | Inhibition (Rattus norvegicus [2]): 32% |
| O=C1OCC2(CCN(CCc3ccccc3)CC2)c2ccccc21 | 100% | 94% | – | Inhibition (Rattus norvegicus [2]): 15% |
| OCC1(c2ccccc2)CCN(Cc2ccccc2)CC1 | – | – | – | inhibition (Rattus norvegicus [13]): inactive |
| CN1CCC(CO)(c2ccccc2)CC1 | – | – | – | inhibition (Rattus norvegicus [13]): inactive |
| C=CCN1CCC2(CC1)Cc1ccccc1C(=O)O2 | – | – | inactive | – |
| CC(C)CN1CCC2(CC1)Cc1ccccc1C(=O)O2 | – | – | inactive | – |
| Cl.O=C1OCC2(CCN(Cc3ccccc3)CC2)c2ccccc21 | – | – | – | Inhibition (Rattus norvegicus [9]): 31%; Inhibition (Rattus norvegicus [2]): 5% |
| CN1CCC2(CC1)Cc1ccccc1C(=O)O2 | – | – | inactive | – |
